Measurements: ChEMBL document CHEMBL1122980, “Stereoselective metabolism of conformational analogues of warfarin by beta-naphthoflavone-inducible cytochrome P-450” (J Med Chem, 1985)

Organism: Rattus norvegicus
Assay: Rate of metabolism in liver microsomes (BNF treated rats)
Assay type: ADME
Procedure, shortened: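 Liver microsomes pooled from three male Sprague–Dawley rats (140–170 g) given BNF ip (80 mg/kg in corn oil) daily for 3 days, taken on day 4. Microsomal protein 2 mg/mL. Substrate added after 2-min equilibration, 200 μg/mL in acetone, or warfarin also in pH 7.4 phosphate buffer. Incubated 20 min at 37 °C, triplicate. Hydroxy metabolites quantified by GC/MS against deuterated internal standards. Rates given per nmol P-450 per min, mean ±SD.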
For `CO[C@]1(C)C[C@H](c2ccccc2)c2c(c3ccc(O)cc3oc2=O)O1`, the RPF was 12.8 pM nM-1.
With `CO[C@]1(C)C[C@@H](c2ccccc2)c2c(c3cccc(O)c3oc2=O)O1` the RPF was 42.8 pM nM-1.
In the case of `COC1(C)C[C@H](c2ccccc2)c2c(c3cc(O)ccc3oc2=O)O1` (some centres undefined), the RPF is reported as 20.3 pM nM-1.
For `CO[C@]1(C)C[C@@H](c2ccccc2)c2c(c3ccc(O)cc3oc2=O)O1`, the RPF was 14.9 pM nM-1.
In the case of `CO[C@]1(C)C[C@H](c2ccccc2)c2c(c3cccc(O)c3oc2=O)O1`, the RPF is reported as 14.9 pM nM-1.
`CO[C@]1(C)C[C@@H](c2ccc(O)cc2)c2c(c3ccccc3oc2=O)O1` was tested, and the RPF was 73.5 pM nM-1.
In the case of `CO[C@@]1(C)C[C@H](c2ccccc2)c2c(c3cccc(O)c3oc2=O)O1`, the RPF is reported as 15.1 pM nM-1.
`COC1(C)C[C@H](c2ccc(O)cc2)c2c(c3ccccc3oc2=O)O1` (some centres undefined) was tested, and the RPF was 76.2 pM nM-1.
With `CO[C@]1(C)C[C@H](c2ccc(O)cc2)c2c(c3ccccc3oc2=O)O1` the RPF was 52 pM nM-1.
`CO[C@]1(C)C[C@@H](c2ccccc2)c2c(c3cc(O)ccc3oc2=O)O1` was tested, and the RPF was 24.1 pM nM-1.
`CO[C@@]1(C)C[C@@H](c2ccccc2)c2c(c3cccc(O)c3oc2=O)O1` was tested, and the RPF was 34.6 pM nM-1.
In the case of `COC1(C)C[C@@H](c2ccccc2)c2c(c3ccc(O)cc3oc2=O)O1` (some centres undefined), the RPF is reported as 13.9 pM nM-1.
`COc1c([C@H](CC(C)=O)c2ccc(O)cc2)c(=O)oc2ccccc12` was tested, and the RPF was 85.3 pM nM-1.
With `COc1c([C@H](CC(C)=O)c2ccccc2)c(=O)oc2ccc(O)cc12` the RPF was 11.5 pM nM-1.
In the case of `COc1c([C@H](CC(C)=O)c2ccccc2)c(=O)oc2cc(O)ccc12`, the RPF is reported as 8.3 pM nM-1.
With `COc1c([C@@H](CC(C)=O)c2ccccc2)c(=O)oc2cc(O)ccc12` the RPF was 31.2 pM nM-1.
In the case of `COc1c([C@@H](CC(C)=O)c2ccc(O)cc2)c(=O)oc2ccccc12`, the RPF is reported as 47.8 pM nM-1.
With `COc1c([C@@H](CC(C)=O)c2ccccc2)c(=O)oc2ccc(O)cc12` the RPF was 19.1 pM nM-1.
For `COC1(C)C[C@H](c2ccccc2)c2c(c3ccc(O)cc3oc2=O)O1` (some centres undefined), the RPF was 19.3 pM nM-1.
In the case of `CC(=O)C[C@H](c1ccccc1)c1c(O)c2cc(O)ccc2oc1=O`, the Metabolism rate is reported as 113.7 pmol/min/nmol P-450 and the RPF is reported as 102 pmol/min/nmol.
`CC(=O)C[C@H](c1ccc(O)cc1)c1c(O)c2ccccc2oc1=O` was tested, and the Metabolism rate was 22.4 pmol/min/nmol P-450.
For `COC1(C)C[C@@H](c2ccccc2)c2c(c3cc(O)ccc3oc2=O)O1` (some centres undefined), the RPF was 14.8 pM nM-1.
Molecule `CC(=O)C[C@@H](c1ccccc1)c1c(O)c2ccc(O)cc2oc1=O` has a Metabolism rate of 216.8 pmol/min/nmol P-450 and an RPF of 195 pmol/min/nmol.
`CC(=O)C[C@@H](c1ccccc1)c1c(O)c2cc(O)ccc2oc1=O` showed a Metabolism rate of 41.2 pmol/min/nmol P-450 and an RPF of 37.1 pmol/min/nmol.
Molecule `CC(=O)C[C@@H](c1ccc(O)cc1)c1c(O)c2ccccc2oc1=O` has a Metabolism rate of 13.7 pmol/min/nmol P-450.
`COC1(C)C[C@@H](c2ccc(O)cc2)c2c(c3ccccc3oc2=O)O1` (some centres undefined) was tested, and the RPF was 64.8 pM nM-1.
